Assay results of several laboratories.
Lines come from different studies, so protocols differ.
Target: Activin receptor type-2A (ACVR2A, Homo sapiens, UniProt P27037)

SMILES	test	setting	remaining binding [%]
C[C@@H](c1ccc(-n2cnc3c(N)ncnc32)cc1)N1CCc2nn(C)c(Cc3ccccc3)c2C1=O	binding, competition with immobilised ligand	0.1 µM	92
CN(C)CC#Cc1ccc(OCCCc2sc(N3CCc4cccc(C(=O)Nc5nc6ccccc6s5)c4C3)nc2C(=O)O)c(F)c1	cell-free assay, competition with immobilised ligand	1 µM	94
CN(C)c1nccc(-c2cnc3ncccn23)n1	binding	1 µM	100
O=C(Nc1c[nH]nc1C(=O)NC1CCNCC1)c1cc(F)cc(F)c1	binding, competition with immobilised ligand	1 µM	100
CCOC(=O)c1cc2cc(-c3cc(C(=O)NCc4ccc(C(=O)O)cc4)nn3C)ccc2[nH]1	cell-free assay, competition with immobilised ligand	0.1 µM	59
CN(c1nccc(-c2cnn3ncccc23)n1)C1CC1	binding	1 µM	100
c1cncc(-c2cccc(Nc3nccc(NC4CCCCC4)n3)c2)c1	binding, competition with immobilised ligand	10 µM	70
O=C1NC(c2ccccn2)Sc2ccccc21 (stereo not shown)	cell-free assay, competition with immobilised ligand	1 µM	100
COc1cnc(Nc2cccc(S(N)(=O)=O)c2)nc1N1CCN(c2ccccc2)C(=O)C1	binding, competition with immobilised ligand	1 µM	100
O=C(NCCCN1CCOCC1)c1ccc(Nc2ncc(Cl)c(-c3ccc(Cl)s3)n2)cc1	binding, competition with immobilised ligand	1 µM	90
C[C@@H]1CCN(c2nccc(-c3cnn4ncccc34)n2)C1	binding	1 µM	100
O=C(NCCCC1CCCCC1)c1ccc(CNC(=O)c2cnn(-c3ccccc3)c2C(F)(F)F)cc1	cell-free assay, competition with immobilised ligand	0.1 µM	83
O=C(c1ccc(Nc2nccc(-c3cc4ccccc4s3)n2)cc1)N1CCC(N2CCCC2)CC1	binding, competition with immobilised ligand	1 µM	90
COc1ccc2c(O[C@@H]3C[C@H]4C(=O)N[C@]5(C(=O)O)CC5/C=C\CCCCC[C@H](NC(=O)OC5CCCC5)C(=O)N4C3)cc(-c3csc(NC(=O)C(C)C)n3)nc2c1C (stereo partly shown)	cell-free assay, competition with immobilised ligand	1 µM	72
CN(C)c1nccc(-c2cnn3ncccc23)n1	binding	1 µM	90
C=CC(=O)N1CCC(C(=O)NCC(=O)N2CCN(c3nc(-c4cnc(N)nc4C(F)F)nc(N4CCOCC4)n3)CC2)CC1	binding, competition with immobilised ligand	1 µM	86
N[C@@H]1CCN(c2nccc(-c3cnn4ncccc34)n2)C1	binding	1 µM	100
C[C@H](c1ccnc(Nc2nc3ccc(-c4cc(N(C)C)ncn4)cc3[nH]2)c1)N1CCN(C(=O)CC(F)(F)F)CC1	cell-free assay, competition with immobilised ligand	0.1 µM	100
CN(CCCC(F)(F)F)c1nccc(-c2cnn3ncccc23)n1	binding	1 µM	100
O=C(NCc1ncc(C(F)(F)F)cc1Cl)c1ccc2c(c1)C1(CCS(=O)(=O)CC1)[C@@H](C1CC1)N2S(=O)(=O)c1ccc(F)cc1	cell-free assay, competition with immobilised ligand	1 µM	100
c1cnn2ncc(-c3ccnc(N4CCC45COC5)n3)c2c1	binding	1 µM	99
O=C(NCCCN1CCOCC1)c1ccc(Nc2nccc(-c3cc4ccccc4s3)n2)cc1	binding, competition with immobilised ligand	1 µM	58
